Bioassay records from PubChem.
Compounds with a hit are over-represented: about 2.3% of the library has one in this group of screens.
ZTA DNA inh = counter-screen for EBNA-1 inhibitors: inhibitors of Epstein-Barr virus ZTA; P03206; AID 2234; ZTA-DNA binding, fluorescence polarization; inhibition, % at 11 µM; actives 0.15% (n = 320,000); in the data active = inhibition above about 33%
HCV core dimer = blocks dimerization of HCV core protein. TR-FRET GST/Flag-core106 dimerization, 1536-well. inhibition, % at 5 µM. actives 0.33% (n = 300,000). AID 1899;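 active = inhibition above the mean of all tested compounds plus 3 SD, set per screening campaign, cut at about 45% in these data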
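Assay system – GST-tagged and Flag-tagged HCV core protein residues 1-106 · Quantity – core106 proteins, GST 13.5 nM and Flag 17 nM · Benchmarks – unlabelled core106 and no-GST-core106 wells · Read-out basis – percent inhibition of core106 dimerization signal · Detection – time-resolved FRET, ex 340 nm, em 617 and 671 nm · Schedule – 4 h at 22.5 °C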
EBV gp42 block = blocks Epstein-Barr virus glycoprotein 42 binding; Fluorescence polarization binding assay, mP read-out; inhibition, % (tested at 21.74 µM); actives 0.42% (n = 220,000); AID 1085; in the data active = inhibition above about 50%
Target sequence (Q1HVG2 whole entry, looked up): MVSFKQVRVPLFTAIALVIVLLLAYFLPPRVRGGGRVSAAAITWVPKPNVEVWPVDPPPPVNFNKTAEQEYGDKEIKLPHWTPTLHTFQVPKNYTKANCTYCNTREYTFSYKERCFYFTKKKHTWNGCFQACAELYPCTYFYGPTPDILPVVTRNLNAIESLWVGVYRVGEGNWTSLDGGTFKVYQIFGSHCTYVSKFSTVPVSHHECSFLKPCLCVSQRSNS
EBNA-1 inhibitor = blocks EBNA-1 binding to DNA; EBNA-1 DNA binding, fluorescence polarization; inhibition, % at 14.8 µM; actives 0.34% (n = 300,000); AID 1950; in the data active = inhibition above about 28%
GPR7 antag = blocks human GPR7 receptor signaling; inhibition, % at 4.4 µM; actives 1.1% (n = 290,000); P48145; GPR7-expressing cells, fluorescence antagonist assay; in the data active = inhibition above about 16%, passing the limit was not always enough;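 also: cells stimulated with the agonist NPW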
Target sequence (P48145 whole entry, looked up): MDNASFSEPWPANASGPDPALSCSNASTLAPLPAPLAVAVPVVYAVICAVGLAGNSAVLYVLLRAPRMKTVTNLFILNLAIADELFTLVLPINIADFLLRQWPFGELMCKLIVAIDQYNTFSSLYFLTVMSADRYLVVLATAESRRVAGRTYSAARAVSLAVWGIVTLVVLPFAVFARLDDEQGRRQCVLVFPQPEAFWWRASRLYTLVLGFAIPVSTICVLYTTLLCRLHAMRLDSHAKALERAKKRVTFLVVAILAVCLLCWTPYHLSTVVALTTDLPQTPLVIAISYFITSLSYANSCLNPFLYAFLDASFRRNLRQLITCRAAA
HCV NS3 hel inh = inhibitors of Hepatitis C virus NS3 helicase | actives 0.56% (n = 290,000) | NS3 helicase DNA unwinding, Cy5 molecular beacon fluorescence | AID 1800 | inhibition, % at 10.9 µM;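 active = inhibition above the mean of all tested compounds plus 3 SD, set per campaign, cut at about 35% in these data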
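System: Hepatitis C virus NS3 helicase domain fragment enzyme | Reagent: Annealed dual-labelled DNA beacon duplex, ATP-started | Compound dosing: 10.9 µM single point, 0.8% DMSO | Incubation: 1 h reaction at 25 °C, ATP-initiated | Technique: Cy5 fluorescence | Evaluation: Percent inhibition from t60/t0 fluorescence ratio | Benchmarks: Low DMSO, high thioflavine S at 110 µM | Replication: Singlicate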
ZTA inh confirm = EBV ZTA DNA binding inhibition, confirmation; shares compounds with ZTA DNA inh; Zta-ZRE DNA binding, fluorescence polarization; inhibition, % at 11.1 µM; actives 30% (n = 320); AID 2361;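 active = mean inhibition across triplicate runs above the hit threshold derived for the original primary screen, cut at about 33% in these data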
EBNA1 counter = counter-screen for ZTA inhibitors: EBNA-1 DNA binding inhibition; shares compounds with ZTA DNA inh; fluorescence polarization; inhibition, % at 14.8 µM; 320 tested, under 10 active; call rule not given here
Of the large screens only hits and unclear results are named; the others gave an inactive call (follow-up assays come after a bar, where shown); ! = not active in a repeat.

NC1=NC(=O)/C(=C/c2ccc(-c3ccc(S(N)(=O)=O)cc3)o2)S1	ZTA DNA inh 37.3 (no result: EBV gp42 block) | ZTA inh confirm inactive | EBNA1 counter inactive
COc1ccc(/C=C(\NC(=O)c2ccc(OC)c(OC)c2)C(=O)N2CCN(C)CC2)cc1	none (no result: EBV gp42 block)
CC(=O)c1sc(NC(=O)c2cc(=O)c3ccccc3o2)nc1C	none
CS(=O)(=O)N(CC(=O)N1CCCCCC1)c1cccc([N+](=O)[O-])c1	none (no result: EBV gp42 block)
COc1ccc(/C=C2\N=C(SC)N(c3ccccc3OC)C2=O)cc1	none
CC(=O)c1sc(NC(=O)c2oc3ccc(F)cc3c2C)nc1C	ZTA DNA inh 66.9 (no result: HCV core dimer, EBV gp42 block, EBNA-1 inhibitor, GPR7 antag, HCV NS3 hel inh) | ZTA inh confirm 47.0 | EBNA1 counter inactive
CN(Cc1ccccc1)S(=O)(=O)c1ccc(Cl)c(C(=O)NCCCN2CCOCC2)c1	none (no result: EBV gp42 block, GPR7 antag, HCV NS3 hel inh)
COc1cc(/C=C2/C(=O)NN(c3ccc(Cl)c(Cl)c3)C2=O)cc([N+](=O)[O-])c1O	none (no result: EBV gp42 block)
C#CCOCCOCCOCCNc1nc(N2CCN(C(=O)CCCCCCCCCCNC(=O)Cn3cc(C[C@@H](C)O)nn3)CC2)nc(N2CCN(C(=O)CCCCCCCCCCNC(=O)[C@H](CO)n3cc(CCCSC)nn3)CC2)n1	none (no result: EBV gp42 block, GPR7 antag, HCV NS3 hel inh)
C#CCOCCOCCOCCNc1nc(N2CCN(C(=O)CCCCCCCCCCNC(=O)Cn3cc(C[C@@H](C)O)nn3)CC2)nc(N2CCN(C(=O)CCCCCCCCCCNC(=O)[C@H](CCCN=C(N)N)n3cc(C[C@@H](C)CC)nn3)CC2)n1	ZTA DNA inh 55.7 (no result: EBV gp42 block, GPR7 antag, HCV NS3 hel inh) | ZTA inh confirm inactive | EBNA1 counter inactive
Cc1ccc(N(C(=O)c2csnn2)C(C(=O)NC2CCCCC2)c2cccnc2)c(C)c1 (centres undefined)	none (no result: EBV gp42 block)
CCOc1ccc(N2C(=O)/C(=C/c3ccccc3)N=C2SC)cc1	ZTA DNA inh 41.6 | ZTA inh confirm inactive | EBNA1 counter inactive
O=C(CSc1nc2ccccc2n1Cc1ccc(Cl)cc1)N/N=C/c1ccc(C(=O)O)cc1	none
COc1cc(C2/C(=C(\O)c3ccc4c(c3)OCCO4)C(=O)C(=O)N2Cc2ccco2)ccc1O (centres undefined)	none (no result: EBV gp42 block)
CC1=CC(C)(C)Nc2ccccc21	ZTA DNA inh 38.6! | ZTA inh confirm inactive | EBNA1 counter inactive
O=C(COc1ccccc1/C=C\c1[nH]c(=O)[nH]c(=O)c1[N+](=O)[O-])Nc1ccccc1	ZTA DNA inh 48.4 | ZTA inh confirm 71.6 | EBNA1 counter inactive
Cc1ccnc(NC(=O)c2ccc(OCC3CCCO3)cc2)c1 (centres undefined)	none (no result: EBV gp42 block, GPR7 antag, HCV NS3 hel inh)
Nc1nnnn1/N=C/c1ccc(Br)cc1	none (no result: ZTA DNA inh, HCV core dimer, EBV gp42 block, EBNA-1 inhibitor)
CN(CC(=O)Nc1ccc(Cl)c(Cl)c1)CC(=O)Nc1ccc2c(c1)OCO2	ZTA DNA inh active (no result: HCV core dimer, EBV gp42 block, EBNA-1 inhibitor, GPR7 antag, HCV NS3 hel inh) | ZTA inh confirm inactive | EBNA1 counter inactive
Cc1cccc(C)c1NC(=O)COC(=O)C1Cc2ccccc2CN1C(=O)c1ccccc1 (centres undefined)	none
Cc1ccc(S(=O)(=O)/N=C2\C=C(Nc3cccc(C(=O)O)c3)C(=O)c3ccccc32)cc1	ZTA DNA inh 33.3 (no result: EBV gp42 block) | ZTA inh confirm 35.5 | EBNA1 counter inactive
COCCNC(=O)c1cc(-c2ccccc2)nn1CC1CC(c2cccnc2)=NO1 (centres undefined)	ZTA DNA inh active (no result: EBV gp42 block, GPR7 antag, HCV NS3 hel inh) | ZTA inh confirm inactive | EBNA1 counter inactive
O=C1C=C(N2CCOCC2)c2ccccc2C1=O	ZTA DNA inh 53.9 (no result: EBV gp42 block) | ZTA inh confirm 68.1 | EBNA1 counter inactive
CC(C)C(=O)Nc1cc(C(F)(F)F)ccc1-n1ccnc1	none
Cc1cc(=O)n2c(C(=O)Nc3ccc(C)c(C)c3)c(C(=O)Nc3ccccc3)sc2n1	ZTA DNA inh 53.2 | ZTA inh confirm inactive | EBNA1 counter 78.2
CC1CC(C)CN(S(=O)(=O)c2ccc(C(=O)NCc3ccco3)cc2)C1 (centres undefined)	none
Cc1ccc(C)c(NC(=O)C2CCN(C(=O)c3cccs3)CC2)c1	none (no result: EBV gp42 block)
O=C1/C(=C\c2c(NCCOCCO)nc3ccccn3c2=O)SC(=S)N1Cc1ccco1	ZTA DNA inh 41.9 (no result: EBV gp42 block) | ZTA inh confirm inactive | EBNA1 counter inactive
CC(=O)Nc1c2c(nn1-c1ccc(C)cc1)CSC2	none (no result: EBV gp42 block)
COc1ccc(OC)c(C2C(C(=O)c3ccc(C)o3)=C(O)C(=O)N2c2cc(C)on2)c1 (centres undefined)	none (no result: EBV gp42 block)
c1ccc(CN2CCC(Nc3nc(-c4cccnc4)nc4ccccc34)CC2)cc1	none
O=C(Nc1csnn1)c1csnn1	ZTA DNA inh 48.9 | ZTA inh confirm inactive | EBNA1 counter inactive
O=C(Nc1cccc(-c2cn3ccccc3n2)c1)c1cc2ccccc2oc1=O	ZTA DNA inh 36.4 | ZTA inh confirm 34.8 | EBNA1 counter inactive
CNC(=S)NNC(=O)c1cccn(Cc2cccc(C(F)(F)F)c2)c1=O	none (no result: EBV gp42 block)
